Drawing on ChEMBL document CHEMBL1138380, “4-Aminopyrimidines as novel HIV-1 inhibitors” (Bioorg Med Chem Lett, 2007), this text covers EC50 and CC50 for 39 compounds.

In series [1] the test system is Human immunodeficiency virus. As to the kind of experiment: Antiviral activity against HIV in HEK293T cells after 48 hrs. It is filed as functional, organism-based. The settings on record: Human immunodeficiency virus 1, HEK-293T. The method in brief: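 HEK 293T cells grown in DMEM with 10% FBS and Pen/Strep/glutamine, seeded at 700 cells/well in 1536-well format, then cultured 24 h at 37 °C under 5% CO2. Compounds serially diluted in DMSO were added and incubated 1 h at 37 °C. Cells were then infected with HIV reporter virus at MOI ~1.0 and cultured 48 h at 37 °C. Read-out was luciferase activity.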

Series [2] in a line: Cytotoxicity against HEK293T cells after 48 hrs. Type of series: cell-based, HEK-293T. To be noted: human. The method in brief: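 293T cells seeded at 700 cells/well in 1536-well format and cultured 24 h at 37 °C under 5% CO2. Compounds serially diluted in DMSO were added. After culture, viability was read by Alamar Blue diluted 1:1 in DMEM, incubated 4 h at room temperature, with fluorescence intensity measured.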

A word on the EC50: it is the midpoint of the concentration-response curve. A low value points to an effect from little substance. By CC50 is commonly meant the concentration that lowers cell viability or growth by half. A high value points to better tolerance by the cells.

With `CCc1ncnc(NC(C)c2ccc(OC(=O)N(C)C)cc2)c1Cl` (stereo not drawn), the 50% effective concentration (EC50) in series [1] was determined as 4 nM. The compound further yielded a CC50 at 48 h in series [2] of more than 10000 nM.

`CCc1ncnc(NC(C)c2ccc(OC(=O)NCCOCCNC(C)=O)cc2)c1Cl` (stereo not drawn) returned a half-maximal effective concentration (EC50) in series [1] of 5 nM. This compound also returned a CC50 at 48 h in series [2] of more than 10000 nM.

On to `CCc1ncnc(NC(C)c2ccc(OC(=O)NCCCOCCCNC(C)=O)cc2)c1Cl` (stereo not drawn), for which, in series [1], the response was half-maximal at 5 nM (EC50). For the same compound, the half-maximal cytotoxic concentration (CC50) at 48 h in series [2] was more than 10000 nM.

The compound `CCc1ncnc(NC(C)c2ccc(NC(=O)N(C)CCCN(C)C(C)=O)cc2)c1Cl` (stereo not drawn) showed an EC50 in series [1] of 4890 nM. This compound had a CC50 at 48 h in series [2] of more than 10000 nM.

As to `CCc1ncnc(NC(C)c2ccc(NC(C)=O)cc2)c1Cl` (stereo not drawn), in series [1], the midpoint of the response, the EC50, lay at 1190 nM. In series [2], this compound gave a CC50 at 48 h of more than 10000 nM.

`CCc1ncnc(NC(CC)c2ccc(N(C)C)cc2)c1Cl` (stereo not drawn) displayed an EC50 in series [1] of 341 nM. Also, the half-maximal cytotoxic concentration (CC50) at 48 h in series [2] is more than 10000 nM.

`CCc1ncnc(NC(CC)c2ccc(Oc3ncnc4ccccc34)cc2)c1Cl` (stereo not drawn) gave an EC50 in series [1] of 48 nM. The same compound had a CC50 at 48 h in series [2] of more than 10000 nM.

On to `CCc1ncnc(NC(C)c2cccc3ccccc23)c1Cl` (stereo not drawn), for which a half-maximal effect in series [1] (EC50) was put at 95 nM. This compound yielded a 50% cytotoxic concentration (CC50) at 48 h in series [2] of more than 10000 nM.

For the compound `CCc1ncnc(NC(C)c2ccc3ccccc3c2)c1Cl` (stereo not drawn), in series [1], the concentration giving a half-maximal response (EC50) came out at 139 nM. In series [2], this compound displayed a CC50 at 48 h of more than 10000 nM.

In series [1], `CCc1ncnc(NC(C)c2ccc3ccccc3n2)c1Cl` (stereo not drawn) gave a concentration giving a half-maximal response (EC50) of 42 nM. In series [2], this compound came in with a CC50 at 48 h of more than 10000 nM.

With `CCc1ncnc(NC(C)c2cc3c(cc2O)CCCC3)c1Cl` (stereo not drawn), it took 778 nM to reach a half-maximal effect in series [1] (EC50). In addition, in series [2], the CC50 at 48 h is more than 10000 nM.

Compound `CCc1ncnc(NC(C)c2ccc3c(c2)NCCO3)c1Cl` (stereo not drawn) yielded a concentration giving a half-maximal response (EC50) in series [1] of 29 nM. In addition, the CC50 at 48 h in series [2] was more than 10000 nM.

In turn, `CCc1ncnc(NC(C)c2ccc3c(c2)N(C(C)=O)CCO3)c1Cl` (stereo not drawn) had an EC50 in series [1] of 35 nM. For the same compound, the CC50 at 48 h in series [2] is more than 10000 nM.

For the compound `CCc1ncnc(NC(C)c2sc3ccccc3c2C)c1Cl` (stereo not drawn), the 50% effective concentration (EC50) in series [1] turned out to be 816 nM. The compound further returned a half-maximal cytotoxic concentration (CC50) at 48 h in series [2] of more than 10000 nM.

In series [1], `CCc1ncnc(NC(C)c2ccc3c(c2)N=C(NCCO)CO3)c1Cl` (stereo not drawn) came in with a concentration for a half-maximal effect (EC50) of 353 nM. This compound came in with a CC50 at 48 h in series [2] of more than 10000 nM.

`CCc1ncnc(NC(C)c2ccc(C(C)(C)C)cc2)c1Cl` (stereo not drawn): the half-maximal effective concentration (EC50) in series [1] was 16 nM. In series [2], this compound returned a CC50 at 48 h of more than 10000 nM.

As for `CCc1ncnc(NC(C)c2ccc(NC(=O)CCCC[C@@H]3SC[C@@H]4NC(=O)N[C@@H]43)cc2)c1Cl` (stereo partly drawn), the EC50 in series [1] came to 622 nM. Moreover, the CC50 at 48 h in series [2] was more than 10000 nM.

Consider `CCC(Nc1cc(C)ncn1)c1ccc(Oc2ccc(F)cc2)cc1` (stereo not drawn), for which the concentration giving a half-maximal response (EC50) in series [1] came to 324 nM. In series [2], this compound returned a CC50 at 48 h of more than 10000 nM.

The compound `CCCc1cc(NC(CC)c2ccc(Oc3ccc(F)cc3)cc2)ncn1` (stereo not drawn) showed a concentration for a half-maximal effect (EC50) in series [1] of 96 nM. This compound showed a CC50 at 48 h in series [2] of more than 10000 nM.

Turning to `CCc1ncnc(NC(CC)c2ccc(Oc3ccc(F)cc3)cc2)c1Br` (stereo not drawn), the response in series [1] was half-maximal at 3 nM (EC50). In series [2], this compound returned a CC50 at 48 h of more than 10000 nM.

Take `CCc1ncnc(NC(C)c2ccc(OC(=O)N(C)CCCN(C)C(C)=O)cc2)c1Cl` (stereo not drawn): in series [1], the EC50 stood at 327 nM. Also, the cytotoxic concentration (CC50) at 48 h in series [2] was more than 10000 nM.

Consider `CCc1ncnc(N(C)C(C)c2ccc(OC(=O)N(C)C)cc2)c1Cl` (stereo not drawn), for which the EC50 in series [1] was more than 10000 nM. The compound further gave a CC50 at 48 h in series [2] of more than 10000 nM.

For `CCc1ncnc(N(C)C(C)c2ccc(OC(=O)N(C)CCOCCN(C)C(C)=O)cc2)c1Cl` (stereo not drawn), in series [1], the concentration giving a half-maximal response (EC50) is more than 10000 nM. The compound also had a 50% cytotoxic concentration (CC50) at 48 h in series [2] of more than 10000 nM.

The compound `CCc1ncnc(NC(C)c2ccc(NC(=O)N(C)CCOCCN(C)C(C)=O)cc2)c1Cl` (stereo not drawn) showed a 50% effective concentration (EC50) in series [1] of 3020 nM. The compound further yielded a half-maximal cytotoxic concentration (CC50) at 48 h in series [2] of more than 10000 nM.

Take `CCc1ncnc(NC(C)c2ccc(OC(=O)NCCOCCOCCOCCNC(C)=O)cc2)c1Cl` (stereo not drawn): the EC50 in series [1] came out at 190 nM. In addition, the CC50 at 48 h in series [2] is more than 10000 nM.

As to `CCCc1ncnc(NC(CC)c2ccc(Oc3ccc(F)cc3)cc2)c1Br` (stereo not drawn), a half-maximal effect in series [1] (EC50) was put at 760 nM. In series [2], this compound registered a CC50 at 48 h of more than 10000 nM.

`CCc1ncnc(NC(CC)c2ccc(C(C)(C)C)cc2)c1Cl` (stereo not drawn) returned a 50% effective concentration (EC50) in series [1] of 28 nM. Also, in series [2], the half-maximal cytotoxic concentration (CC50) at 48 h is more than 10000 nM.

For the compound `CCc1ncnc(NC(C)c2cc3cccc(OC)c3o2)c1Cl` (stereo not drawn), in series [1], it took 691 nM to reach a half-maximal effect (EC50). This compound yielded a CC50 at 48 h in series [2] of more than 10000 nM.

Take `CCc1ncnc(NCc2ccc(C(C)(C)C)cc2)c1Cl`: a half-maximal effect in series [1] (EC50) was put at 331 nM. The cytotoxic concentration (CC50) at 48 h in series [2] is more than 10000 nM.

As to `CCc1ncnc(NC(CC)c2ccc([N+](=O)[O-])cc2)c1Cl` (stereo not drawn), the half-maximal effective concentration (EC50) in series [1] amounted to 2660 nM. Moreover, the CC50 at 48 h in series [2] is more than 10000 nM.

Regarding `CCc1ncnc(NC(CC)c2ccc(-c3ccccc3)cc2)c1Cl` (stereo not drawn), in series [1], a half-maximal response (EC50) required 17 nM. In series [2], this compound yielded a cytotoxic concentration (CC50) at 48 h of more than 10000 nM.

`CCc1ncnc(NC(C)c2ccc3c(c2)CCCC3)c1Cl` (stereo not drawn) registered an EC50 in series [1] of 170 nM. The same compound came in with a CC50 at 48 h in series [2] of more than 10000 nM.

In the case of `CCC(Nc1nc(C)nc(Cl)c1N)c1ccc(Oc2ccc(F)cc2)cc1` (stereo not drawn), the concentration for a half-maximal effect (EC50) in series [1] is 15 nM. This compound also showed a CC50 at 48 h in series [2] of more than 10000 nM.

For `CCc1nc(C)nc(NC(CC)c2ccc(Oc3ccc(F)cc3)cc2)c1Br` (stereo not drawn), in series [1], the midpoint of the response, the EC50, lay at 18 nM. This compound also came in with a CC50 at 48 h in series [2] of more than 10000 nM.

Compound `CCc1ncnc(NC(C)c2ccc(OC(=O)NCCCNC(C)=O)cc2)c1Cl` (stereo not drawn) returned an EC50 in series [1] of 190 nM. This compound also returned a CC50 at 48 h in series [2] of more than 10000 nM.

In turn, `CCC(Nc1cc(COC)ncn1)c1ccc(Oc2ccc(F)cc2)cc1` (stereo not drawn) had an EC50 in series [1] of 31 nM. The compound also displayed a 50% cytotoxic concentration (CC50) at 48 h in series [2] of more than 10000 nM.

In turn, `CCc1ncnc(NC(C)c2ccc(OC(=O)N(C)CCOCCN(C)C(C)=O)cc2)c1Cl` (stereo not drawn) showed a concentration giving a half-maximal response (EC50) in series [1] of 4 nM. In series [2], this compound returned a 50% cytotoxic concentration (CC50) at 48 h of more than 10000 nM.

`O=C1Nc2ccc(Cl)cc2C(C#CC2CC2)(C(F)(F)F)O1` (single isomer, unassigned) [EFAVIRENZ] displayed an EC50 in series [1] of 0.5 nM. In addition, in series [2], the CC50 at 48 h was found to be 10000 nM.

The compound `Cc1ccnc2c1NC(=O)c1cccnc1N2C1CC1` [NEVIRAPINE] displayed a concentration for a half-maximal effect (EC50) in series [1] of 50 nM. The compound also yielded a half-maximal cytotoxic concentration (CC50) at 48 h in series [2] of more than 10000 nM.
